Laboratory results published in ChEMBL document CHEMBL4425132, “Antibacterial and Solubility Optimization of Thiomuracin A” (J Med Chem, 2016).
≈ marks a conversion by molar mass, not a printed value.

Key:
Streptococcus pyogenes = experiment: Antimicrobial activity against Streptococcus pyogenes ATCC BAA-595 by broth microdilution method; assay type: functional
Outline: (§1)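 MICs determined by CLSI broth microdilution. Broth microdilution was used for every species tested, including the anaerobe C. difficile.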

Enterococcus faecalis [1] = experiment: Antimicrobial activity against Enterococcus faecalis ATCC 29212 by broth microdilution method; assay type: functional; outline: as §1
[2] = Aqueous solubility of the compound at 20 mg/ml after 24 hrs RP-HPLC based shake flask method; assay type: physicochemical; conditions: aqueous medium
Outline: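 Compound samples examined for dissolution. Clear solutions were reported as >starting concentration, with pH recorded. Samples with visible particles were filtered through 0.22 µ PVDF membranes, pH recorded, and dissolved drug quantified by RP-HPLC.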

Enterococcus faecium = experiment: Antimicrobial activity against Enterococcus faecium 7130724 by broth microdilution method; assay type: functional; outline: as §1
Clostridioides difficile [3] = experiment: Antimicrobial activity against Clostridium difficile ATCC 43255 by broth microdilution method; assay type: functional; outline: as §1
Staphylococcus aureus [4] = experiment: Antimicrobial activity against methicillin-resistant Staphylococcus aureus by broth microdilution method; assay type: functional
Outline: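 Broth microdilution MIC following CLSI methods, with broth microdilution used for all species.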

Clostridioides difficile [5] = experiment: Antimicrobial activity against Clostridium difficile ATCC 43255 infected in golden Syrian hamster assessed as animal survival at 5 mg/kg, po for 5 days dosed starting 24 hrs after infection measured for 16 days; assay type: functional; conditions: ATCC 43255, po
Outline: (§2)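 Hamsters given a single subcutaneous clindamycin injection (10 mg/kg) on day -1. About 24 h later they were infected by oral gavage with ~7.5 x10^6 CFU/hamster. Inoculum was prepared from overnight plates resuspended in reinforced clostridial medium + 1% oxyrase. Oral dosing once daily for up to 5 days, 8 animals per dose. Animals observed twice daily for mortality, diarrhea and morbidity. Vehicle-only control group.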

Clostridioides difficile [6] = experiment: Antimicrobial activity against Clostridium difficile ATCC 43255 infected in golden Syrian hamster assessed as animal survival at 25 mg/kg, po for 5 days dosed starting 24 hrs after infection measured for 16 days; assay type: functional; conditions: ATCC 43255, po; outline: as §2
Clostridioides difficile [7] = experiment: Antimicrobial activity against Clostridium difficile ATCC 43255 infected in golden Syrian hamster assessed as animal survival at 10 mg/kg, po for 5 days dosed starting 24 hrs after infection measured for 16 days; assay type: functional; conditions: ATCC 43255, po; outline: as §2
Enterococcus faecalis [8] = experiment: Antimicrobial activity against Enterococcus faecalis NB04025; assay type: functional
Outline: (§3)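 MIC by CLSI broth microdilution against the strains used in the mouse infection model.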

Enterococcus faecalis [9] = experiment: Antimicrobial activity against Enterococcus faecalis NB04025 infected in CD1 mouse systemic infection model dosed intravenously once immediately following bacterial inoculation; assay type: functional; conditions: for ED50: NB04025, iv
Staphylococcus aureus [10] = experiment: Antimicrobial activity against Staphylococcus aureus ATCC 49951; assay type: functional; outline: as §3
Staphylococcus aureus [11] = experiment: Antimicrobial activity against Staphylococcus aureus ATCC 49951 infected in CD1 mouse systemic infection model dosed intravenously 1 and 5 hrs after inoculation; assay type: functional; conditions: for ED50: ATCC 49951, iv
[12] = Half life in Sprague-Dawley rat at 1 mg/kg, iv by LC-MS/MS method; assay type: ADME, organism-based; conditions: in vivo
Outline: (§4)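 Rats fasted overnight before dosing and for 8 hr after. Blood collected into K2-EDTA tubes and centrifuged to plasma. Plasma protein-precipitated with acetonitrile containing glyburide internal standard. Analysis by LC-MS/MS on reversed-phase C18 columns with a 5% to 95% acetonitrile gradient over ~3.5 min (0.1% formic acid in both phases).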

[13] = AUC in Sprague-Dawley rat at 1 mg/kg, iv by LC-MS/MS method; assay type: ADME, organism-based; conditions: in vivo; outline: as §4
[14] = Clearance in Sprague-Dawley rat at 1 mg/kg, iv by LC-MS/MS method; assay type: ADME, organism-based; conditions: in vivo; outline: as §4
[15] = Volume of distribution at steady state in Sprague-Dawley rat at 1 mg/kg, iv by LC-MS/MS method; assay type: ADME, organism-based; conditions: in vivo, read-out: Vdss; outline: as §4
Clostridioides difficile [16] = experiment: Antimicrobial activity against Clostridium difficile ATCC 43255 infected in golden Syrian hamster assessed as animal survival at 20 mg/kg, po for 5 days dosed starting 24 hrs after infection measured for 16 days; assay type: functional; conditions: ATCC 43255, po; outline: as §2

| SMILES | MIC (Streptococcus pyogenes) [µg/mL] | MIC (Enterococcus faecalis [1]) [µg/mL] | solubility thermodynamic at 24 h [2] [µg/mL] | MIC (Enterococcus faecium) [µg/mL] | MIC (Clostridioides difficile [3]) [µg/mL] | MIC (Staphylococcus aureus [4]) [µg/mL] | survival at 25 mg/kg (Clostridioides difficile [6]) [%] | ED50 (Enterococcus faecalis [9]) [mg/kg] | ED50 (Staphylococcus aureus [11]) [mg/kg] | further results |
| --- | --- | --- | --- | --- | --- | --- | --- | --- | --- | --- |
| Cc1sc2nc1C(=O)N[C@@H]([C@H](O)c1ccccc1)c1nc(cs1)C(=O)N[C@@H](Cc1ccc(O)cc1)C(=O)NCC(=O)N1C[C@H](O)[C@H](C)[C@H]1c1nc(cs1)-c1nc(cs1)-c1nc(-c3nc(C(=O)N(CCCCC(=O)O)[C@H]4CC[C@H](C(=O)O)CC4)cs3)ccc1-c1nc(cs1)C(=O)N[C@H]2CC(N)=O | 0.5 (≈ 0.337 µM) | 1 (≈ 0.674 µM) | 3400 (≈ 2290 µM) | 1 (≈ 0.674 µM) | 0.125 (≈ 0.0842 µM) | 2 (≈ 1.35 µM) |  |  |  |  |
| COCc1sc2nc1C(=O)NCC(=O)N[C@@H]([C@@H](O)c1ccccc1)c1nc(cs1)-c1nc(cs1)-c1nc(-c3nc(N(CCCCC(=O)O)C(=O)O[C@H]4CC[C@H](C(=O)O)CC4)cs3)ccc1-c1nc(cs1)C(=O)N[C@@H](CC(N)=O)C1=NC(C)=C(S1)C(=O)N[C@H]2C(C)C |  |  |  |  |  |  |  |  |  | survival at 5 mg/kg (Clostridioides difficile [5]): 71 to 75% |
| Cc1sc2nc1C(=O)N[C@@H]([C@H](O)c1ccccc1)c1nc(cs1)C(=O)N[C@@H](Cc1ccc(O)cc1)C(=O)NCC(=O)N1C[C@H](O)[C@H](C)[C@H]1c1nc(cs1)-c1nc(cs1)-c1nc(-c3nc(C(=O)O)cs3)ccc1-c1nc(cs1)C(=O)N[C@H]2CC(N)=O | 0.5 (≈ 0.397 µM) | 0.5 (≈ 0.397 µM) | 1 (≈ 0.795 µM) | 0.5 (≈ 0.397 µM) | 0.125 (≈ 0.0993 µM) | 2 (≈ 1.59 µM) | 75 |  |  |  |
| Cc1sc2nc1C(=O)N[C@@H]([C@H](O)c1ccccc1)c1nc(cs1)C(=O)N[C@@H](Cc1ccc(O)cc1)C(=O)NCC(=O)N1C[C@H](O)[C@H](C)[C@H]1c1nc(cs1)-c1nc(cs1)-c1nc(-c3nc(N(CCCCC(=O)O)C(=O)O[C@H]4CC[C@H](C(=O)O)CC4)cs3)ccc1-c1nc(cs1)C(=O)N[C@H]2CC(N)=O | 0.125 (≈ 0.0833 µM) | 0.25 (≈ 0.167 µM) | 9700 (≈ 6470 µM) | 0.125 (≈ 0.0833 µM) | 0.06 (≈ 0.04 µM) | 0.25 (≈ 0.167 µM) |  |  |  | survival at 10 mg/kg (Clostridioides difficile [7]): 63%; survival at 5 mg/kg (Clostridioides difficile [5]): 25% |
| Cc1sc2nc1C(=O)N[C@@H]([C@H](O)c1ccccc1)c1nc(cs1)C(=O)N[C@@H](Cc1ccc(O)cc1)C(=O)NCC(=O)N1C[C@H](O)[C@H](C)[C@H]1c1nc(cs1)-c1nc(cs1)-c1nc(-c3nc(C(=O)NCCCCC(=O)O)cs3)ccc1-c1nc(cs1)C(=O)N[C@H]2CC(N)=O | 0.125 (≈ 0.0921 µM) | 0.125 (≈ 0.0921 µM) | 730 (≈ 538 µM) | 0.125 (≈ 0.0921 µM) | 0.06 (≈ 0.0442 µM) | 0.5 (≈ 0.368 µM) | 13 |  |  |  |
| Cc1sc2nc1C(=O)N[C@@H]([C@H](O)c1ccccc1)c1nc(cs1)C(=O)N[C@@H](Cc1ccc(O)cc1)C(=O)NCC(=O)N1C[C@H](O)[C@H](C)[C@H]1c1nc(cs1)-c1nc(cs1)-c1nc(-c3nc(C(N)=O)cs3)ccc1-c1nc(cs1)C(=O)N[C@H]2CC(N)=O | 1 (≈ 0.795 µM) | 0.25 (≈ 0.199 µM) |  | 0.5 (≈ 0.398 µM) | < 0.008 | 0.25 (≈ 0.199 µM) | 0 | 1.5 | 8 | MIC (Enterococcus faecalis [8]): 0.125 µg/mL (≈ 0.0994 µM); MIC (Staphylococcus aureus [10]): 1 µg/mL (≈ 0.795 µM) |
| Cc1sc2nc1C(=O)N[C@@H]([C@H](O)c1ccccc1)c1nc(cs1)C(=O)N[C@@H](Cc1ccc(O)cc1)C(=O)NCC(=O)N1C[C@H](O)[C@H](C)[C@H]1c1nc(cs1)-c1nc(cs1)-c1nc(-c3nc(C(=O)N[C@H]4CC[C@H](C(=O)O)CC4)cs3)ccc1-c1nc(cs1)C(=O)N[C@H]2CC(N)=O | 0.25 (≈ 0.181 µM) | 0.125 (≈ 0.0903 µM) | 750 (≈ 542 µM) | 0.125 (≈ 0.0903 µM) | 0.03 (≈ 0.0217 µM) | 0.25 (≈ 0.181 µM) |  | 0.71 | 3.42 | half-life [12]: 1.8 h; survival at 10 mg/kg (Clostridioides difficile [7]): 0%; AUC [13]: 13.2 µM·h; Activity (Enterococcus faecalis [9]): Dose-dependent effect; clearance [14]: 0.98 mL/min/kg; Vd [15]: 0.032 L/kg; Activity (Staphylococcus aureus [11]): Dose-dependent effect |
| Cc1sc2nc1C(=O)N[C@@H]([C@H](O)c1ccccc1)c1nc(cs1)C(=O)N[C@@H](Cc1ccc(O)cc1)C(=O)NCC(=O)N1C[C@H](O)[C@H](C)[C@H]1c1nc(cs1)-c1nc(cs1)-c1nc(-c3nc(NC(=O)O[C@H]4CC[C@H](C(=O)O)CC4)cs3)ccc1-c1nc(cs1)C(=O)N[C@H]2CC(N)=O | 0.125 (≈ 0.0893 µM) | 0.125 (≈ 0.0893 µM) | 6 (≈ 4.29 µM) | 0.125 (≈ 0.0893 µM) | 0.03 (≈ 0.0214 µM) | 0.25 (≈ 0.179 µM) |  |  |  |  |
| CCCCCCCCCC(=O)N[C@@H](Cc1c[nH]c2ccccc12)C(=O)N[C@H](CC(N)=O)C(=O)N[C@@H](CC(=O)O)C(=O)N[C@@H]1C(=O)NCC(=O)N[C@@H](CCCN)C(=O)N[C@@H](CC(=O)O)C(=O)N[C@H](C)C(=O)N[C@@H](CC(=O)O)C(=O)NCC(=O)N[C@H](CO)C(=O)N[C@@H]([C@H](C)CC(=O)O)C(=O)N[C@@H](CC(=O)c2ccccc2N)C(=O)O[C@@H]1C |  |  |  |  |  |  |  | 2.6 | 0.21 |  |
| CN[C@H](CC(C)C)C(=O)N[C@H]1C(=O)N[C@@H](CC(N)=O)C(=O)N[C@H]2C(=O)N[C@H]3C(=O)N[C@H](C(=O)N[C@H](C(=O)O)c4cc(O)cc(O)c4-c4cc3ccc4O)[C@H](O)c3ccc(c(Cl)c3)Oc3cc2cc(c3O[C@@H]2O[C@H](CO)[C@@H](O)[C@H](O)[C@H]2O[C@H]2C[C@](C)(N)[C@H](O)[C@H](C)O2)Oc2ccc(cc2Cl)[C@H]1O [VANCOMYCIN] |  |  |  |  |  |  |  | 7.74 | 1.1 | survival at 20 mg/kg (Clostridioides difficile [16]): 38% |
